Most compounds without a hit are left out; they make up all but 2.9% or so of the library.
M1 ag parental: counter-screen for M1 agonists: effect in parental CHO-K1 cells. Fluo-8 calcium fluorescence; scaled to maximal ATP response, vehicle zero. activation, % at 3 µM. actives 0.48% (n = 360,000). AID 602248, 2012; in the data active = activation above about 15%;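 also: untransfected CHO-K1 host cells lacking M1 receptor as counterscreen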
OX1R antag-1: antagonists of human orexin 1 receptor (OX1R) | AID 485270, 2010 | OX1R-expressing cells, FRET antagonist read-out | actives 1.8% (n = 330,000) | inhibition, % at 6.6 µM | Orexin/Hypocretin receptor type 1 (Homo sapiens), O43613; in the data active = inhibition mostly above about 38%, no sharp cut-off; inactive = mostly below about 40%;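 also: 0% = agonist challenge alone and 100% = reference antagonist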
Target sequence (O43613 whole entry, looked up): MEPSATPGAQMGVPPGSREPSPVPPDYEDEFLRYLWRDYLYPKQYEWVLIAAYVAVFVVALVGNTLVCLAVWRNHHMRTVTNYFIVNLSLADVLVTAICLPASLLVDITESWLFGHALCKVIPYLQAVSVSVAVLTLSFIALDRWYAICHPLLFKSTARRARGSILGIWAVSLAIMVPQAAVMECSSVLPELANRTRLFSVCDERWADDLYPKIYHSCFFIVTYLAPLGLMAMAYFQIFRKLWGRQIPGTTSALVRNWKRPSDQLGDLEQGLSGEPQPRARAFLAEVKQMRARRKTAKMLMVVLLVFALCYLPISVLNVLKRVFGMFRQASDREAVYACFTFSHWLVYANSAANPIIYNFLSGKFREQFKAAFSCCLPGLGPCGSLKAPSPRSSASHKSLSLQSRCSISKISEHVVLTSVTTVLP
CHO parental Ca: ATP-evoked calcium signal inhibitors, parental CHO, primary screen, counter-screen for OX1R antagonist project, cell-based, fluorescence, Fluo-8 calcium dye; inhibition, % at 5.6 µM; actives 0.63% (n = 330,000); parental CHO-K1, ATP-induced calcium, Fluo-8 fluorescence;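 active = inhibition above that plate's mean sample inhibition plus 3 SD, cut at about 26% in these data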;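 also: 0% = ATP-challenged DMSO wells and 100% = DMSO wells without ATP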
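Measured by: calcium-sensitive Fluo-8 fluorescence / Test system: CHO parental line / Controls: ATP-challenged DMSO wells low, unchallenged DMSO wells high / Measure: % inhibition / Compound: single nominal dose of 5.6 µM per compound / Replicates: single well per compound, no replicates / Reagent: ATP as calcium-mobilizing challenge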
CHO-K1 Ca PAM: nonselective calcium activators in parental CHO-K1 cells, primary screen, counter-screen for M1 PAM project, cell-based, Fluo-8 calcium fluorescence, full deck, 1536-well; activation, % at 3 µM; AID 602247, 2012; actives 0.02% (n = 360,000); ATP EC20; 0% at ATP EC20, 100% at ATP max;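 active = activation above the run cutoff, the mean activation of all test compounds plus 3 SD, cut at about 40% in these data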;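 also: peak over basal fluorescence ratio in a 140 s read after ATP addition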
CHO-K1 Ca antag: M1 antagonist counterscreen hit in parental CHO-K1 cells; ATP-induced calcium, Fluo-8 fluorescence; inhibition, % at 3 µM; actives 0.6% (n = 360,000);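 active = inhibition above a per-plate cutoff, the plate's mean sample inhibition plus 3 SD, cut at about 24% in these data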;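 also: 0% = DMSO plus EC80 ATP and 100% = DMSO alone without ATP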
OX1R antag-2: OX1R (HCRTR1) antagonists, primary screen, fluorescence, CHO/OX1R cells, Fluo-8 calcium, orexin A; Orexin/Hypocretin receptor type 1 (Homo sapiens), O43613; Fluo-8 calcium fluorescence; inhibition, % at 5 µM; actives 0.43% (n = 330,000); AID 434989, 2010;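 active = inhibition above its plate's threshold, mean inhibition of all tested compounds on the plate plus 3 SD, cut at about 37% in these data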;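 also: 0% = orexin A challenge wells and 100% = SB-334867-A antagonist wells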
Active calls of the source: *; . = no result shown.

SMILES	M1 ag parental	OX1R antag-1	CHO parental Ca	CHO-K1 Ca PAM	CHO-K1 Ca antag	OX1R antag-2
COc1ccc(N=C2C(=O)N3CCCc4cccc2c43)cc1	1	66*	-11	13	-3	-15
CN(C)c1ccc(CN(C(=O)COc2ccccc2)C2CCS(=O)(=O)C2)cc1 (stereo not drawn)	0	2	-5	8	27*	-5
Cc1cccc(OCC(=O)NCC(=O)N/N=C/c2c(C)[nH]c3ccccc23)c1	2	12	0	7	-4	21
CC1Sc2ccc(S(=O)(=O)N3CCC(C(=O)NCC(C)c4ccccc4)CC3)cc2NC1=O (stereo not drawn)	15*	19	34*	-13	6	15
CC1=C(Sc2ccccn2)C(=O)NC(C)(C)C1	0	17	-6	-6	27*	-5
Cc1ccc2nc(-c3ccc4c(c3)OCCO4)cn2c1	1	21	-3	8	-13	-6
CN(C)c1ccc(C=C(C#N)C(=O)c2ccccc2)cc1Br	2	.	.	5	2	.
O=C(NC(N1CCOCC1)C(Cl)(Cl)Cl)c1cc([N+](=O)[O-])cc([N+](=O)[O-])c1 (stereo not drawn)	1	73*	-6	13	-12	3
CC(Oc1ccc(F)cc1)C(=O)Nc1ccc(S(=O)(=O)NC2=NCCCCC2)cc1 (stereo not drawn)	5	1	1	-11	2	7
O=C(c1ccc(-c2nc3ccccc3s2)o1)N1CCN(c2ccccc2O)CC1	1	17	-19	-9	30*	-20
NNC(=O)c1cc(S(=O)(=O)N2CCOCC2)c[nH]1	0	2	-12	4	-7	-5
CC(CNS(=O)(=O)c1ccc2c(c1)NC(=O)CCS2)c1ccccc1 (stereo not drawn)	18*	4	-10	5	2	-9
O=C(C1CCCO1)N1CCN(Cc2c(O)ccc3ccccc23)CC1 (stereo not drawn)	2	37	29*	7	-5	-19
Cc1ccccc1S(=O)(=O)Oc1ccc2ccc(O)cc2c1	3	13	22	10	-9	4
COc1ccc(OCC(=O)NC(=S)Nc2ccc3c4c(cccc24)CC3)cc1	22*	-3	-17	14	13	7
Cc1ccc(C)c(NC(=O)CN(C)C(=O)C2=NNC(=O)CC2)c1	0	0	14	13	-9	8
COc1cccc(Cn2c(N)c(C#N)c3nc4ccccc4nc32)c1OC	1	46*	-11	14	-18	2
O=C(CCNS(=O)(=O)c1ccc(F)c(Cl)c1)NCc1ccccc1F	0	3	-7	-14	-1	-24
Cc1cccc(NC2=CC(=O)CC(C)(C)C2)c1C	1	6	-13	-4	-1	-21
Nc1nc(SCC(=O)c2ccc([N+](=O)[O-])cc2)n[nH]1	0	49*	-9	14	-3	-5
CC(Sc1ccc(S(=O)(=O)N2CCN(C)CC2)cn1)C(=O)Nc1cccc(Cl)c1Cl (stereo not drawn)	2	.	.	6	-10	.
CCn1c(C)nc2c(C)[n+](CC(=O)c3ccc(Br)cc3)ccc21	0	9	-5	-17	24*	-10
O=C(Nc1ccccc1Cl)Nc1ccccc1Cl	1	14	-9	22	-10	-29
O=S(=O)(NCC1CCCO1)c1ccc(-c2ccc(Cl)cc2)cc1 (stereo not drawn)	6	24	36*	1	-11	20
CCCCCCCNC(=O)C1CC(=O)N(C)C(=Nc2ccc(OC)cc2)S1 (stereo not drawn)	1	-2	-29	9	-1	-33
SMILES	M1 ag parental	OX1R antag-1	CHO parental Ca	CHO-K1 Ca PAM	CHO-K1 Ca antag	OX1R antag-2
COc1cc(NC(=O)c2cc3ccccc3cc2O)c(OC)cc1Cl	13	34*	36*	2	16	13
O=C1c2ccccc2-n2c1nc1ccccc1c2=O	0	54*	0	-6	2	13
COc1ccc(-c2noc(CCC(=O)Nc3ccc(C)c(C)c3)n2)cc1	7	16	-1	20	0	21
O=C(CCN1C(=O)/C(=C/C=C/c2ccccc2)SC1=S)Nc1nccs1	-1	8	-12	-6	26*	-14
CN(C(=O)CC1C(=O)NCCN1Cc1ccc(F)c(F)c1)C1CCOCC1 (stereo not drawn)	1	8	1	18	-7	1
O=C(CNS(=O)(=O)c1ccccc1F)NNC(=O)c1ccc(Br)cc1	0	.	.	16	-3	.
C=CCC[C@@H](Cc1ccc(F)cc1)C(=O)OC[C@H](Cc1c[nH]c2ccccc12)NC(=O)[C@@H](CC=C)CC(=O)NCCO	18*	6	7	2	8	28
COCc1c(C(=O)OCC(=O)N2CCCC2=O)oc2ccccc12	0	4	-19	8	0	-12
CC1CCCCC12NC(=O)N(CC(=O)Nc1ccc(N3CCOCC3)cc1)C2=O (stereo not drawn)	2	-8	-13	24	-14	-2
O=C(Cc1ccc(S(=O)(=O)N2CCOCC2)s1)OCc1ccc(Cl)cc1	4	7	-14	7	-16	-3
O=c1[nH]c(CSc2ncnc3sc(-c4ccccc4)cc23)nc2ccccc12	0	0	1	6	-10	-6
CC(C)(C)n1cnc2cc(NS(=O)(=O)c3ccc(Br)cc3)ccc21	7	59	58*	-4	6	60*
CC(=O)c1cc2c(cc1NC(=O)c1ccco1)OCCO2	0	12	-9	-11	25*	-11
COc1ccc(-c2cc(C(=O)O)c3c(C)nn(-c4ccccn4)c3n2)cc1	.	6	-2	.	.	-27
CC(=O)NS(=O)(=O)c1ccc(NC(=O)c2ccc(S(=O)(=O)N3CCCC3)cc2)cc1	0	2	-6	4	0	-1
N#Cc1nc(-c2ccc(OCc3ccc(Cl)cc3)cc2)oc1NCc1cccnc1	0	24	-7	7	-3	7
O=C(N=C1SC2CS(=O)(=O)CC2N1c1ccc(F)c(Cl)c1)C1CCCO1 (stereo not drawn)	1	32	-3	4	-14	-15
Cc1cc(C)nc(NS(=O)(=O)c2ccc(NC(=O)Cc3ccc(F)cc3)cc2)n1	0	6	-9	-2	3	-23
CCN(CC)c1ccc(/C=C(\C#N)C(=O)c2ccc(Br)cc2)cc1	110*	13	54*	-6	74*	78*

Source: PubChem
